In BindingDB's records for doi:10.1016/j.bmcl.2010.04.101 (Indian Institute of Technology, 2010) one finds Ki data, which are given here for six compounds.

Each structure is given as a SMILES string.

This assay concerns the target T1, Membrane-bound transcription factor site-1 protease (Homo sapiens, UniProt Q14703).
T1 sequence (Q14703 whole entry): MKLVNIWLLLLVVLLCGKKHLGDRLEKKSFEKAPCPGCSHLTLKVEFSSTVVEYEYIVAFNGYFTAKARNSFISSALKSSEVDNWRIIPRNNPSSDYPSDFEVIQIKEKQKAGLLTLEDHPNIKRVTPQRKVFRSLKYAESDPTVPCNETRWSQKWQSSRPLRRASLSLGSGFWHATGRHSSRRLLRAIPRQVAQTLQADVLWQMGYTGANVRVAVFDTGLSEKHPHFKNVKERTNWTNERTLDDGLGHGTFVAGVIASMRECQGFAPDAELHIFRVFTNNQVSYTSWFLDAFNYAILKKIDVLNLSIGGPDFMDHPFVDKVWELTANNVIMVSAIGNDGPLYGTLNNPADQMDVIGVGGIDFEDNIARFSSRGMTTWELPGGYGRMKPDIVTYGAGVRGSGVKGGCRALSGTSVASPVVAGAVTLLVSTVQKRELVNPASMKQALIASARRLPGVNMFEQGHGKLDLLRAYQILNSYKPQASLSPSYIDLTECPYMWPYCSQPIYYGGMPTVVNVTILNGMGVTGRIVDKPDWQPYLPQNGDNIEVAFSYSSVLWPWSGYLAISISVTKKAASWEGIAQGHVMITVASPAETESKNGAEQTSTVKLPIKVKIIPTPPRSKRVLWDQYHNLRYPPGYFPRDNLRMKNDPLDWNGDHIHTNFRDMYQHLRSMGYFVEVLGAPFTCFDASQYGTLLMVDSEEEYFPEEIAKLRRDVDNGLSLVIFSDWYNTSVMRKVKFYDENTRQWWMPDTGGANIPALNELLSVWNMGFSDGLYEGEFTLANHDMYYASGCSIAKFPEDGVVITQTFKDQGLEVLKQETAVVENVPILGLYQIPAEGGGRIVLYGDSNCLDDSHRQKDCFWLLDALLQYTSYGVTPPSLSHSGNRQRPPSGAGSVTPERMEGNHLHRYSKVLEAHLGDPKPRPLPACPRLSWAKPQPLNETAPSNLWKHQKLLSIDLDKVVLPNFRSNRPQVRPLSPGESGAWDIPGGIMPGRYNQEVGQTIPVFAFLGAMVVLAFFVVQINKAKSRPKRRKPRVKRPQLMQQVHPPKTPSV
Briefly: Inhibition of human recombinant soluble Kexin isozyme 1. An outline of the steps: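 Recombinant soluble human SKI-1 (activity normalized to 10 pmol Abz-peptide released per µL per h, 37 °C). Only the E-form was tested, at varying concentrations, with quenched fluorogenic Abz-Q-GPC251–263-Tyx substrate in Tris/Mes/2 mM CaCl2 buffer at 37 °C. RFU (ex 320/em 420 nm) were read from 0–6 h and converted to cleavage rates. Ki came from Dixon plots at 0.1, 0.05 and 0.025 mM substrate.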
A word on the Ki: it is the dissociation constant of the complex between target and ligand, obtained from inhibition or displacement. `CC(C)[C@H](NC(=O)COc1ccccc1/N=N/c1ccccc1OCC(=O)N[C@H](C(=O)OCc1ccccc1)C(C)C)C(=O)OCc1ccccc1`: the Ki is 125 µM. To `O=C(COc1ccccc1/N=N/c1ccccc1OCC(=O)N[C@@H](Cc1ccccc1)C(=O)OCc1ccccc1)N[C@@H](Cc1ccccc1)C(=O)OCc1ccccc1` belongs 11.8 µM. `CC(C)[C@H](NC(=O)COc1ccccc1/N=N/c1ccccc1OCC(=O)N[C@H](C(=O)O)C(C)C)C(=O)O`: the Ki was found to be 75 µM. As to `O=C(COc1ccccc1/N=N/c1ccccc1OCC(=O)N[C@@H](Cc1ccccc1)C(=O)O)N[C@@H](Cc1ccccc1)C(=O)O`, the Ki turned out to be 225 µM. Take `O=C(O)CNC(=O)COc1ccccc1/N=N/c1ccccc1OCC(=O)NCC(=O)O`: the Ki was found to be 265 µM. The same measure for `O=C(COc1ccccc1/N=N/c1ccccc1OCC(=O)N[C@@H](Cc1ccccc1)C(=O)N[C@@H](Cc1ccccc1)C(=O)O)N[C@@H](Cc1ccccc1)C(=O)N[C@@H](Cc1ccccc1)C(=O)O`: 140 µM.
